# From ChEMBL document CHEMBL1151814, “Ambuic acid and torreyanic acid derivatives from the endolichenic fungus Pestalotiopsis sp” (J Nat Prod, 2009)
# Active and inactive are the calls of the source. The calls are words filed in the database; no cut-off is given here.
# Key:
# Type in all cases: functional, organism-based
# [1] = test system: Staphylococcus aureus; assay: Antibacterial activity against Staphylococcus aureus ATCC 6538 after 24 hrs by NCCLS method; details: ATCC 6538, 24 h
# Outline: (§1)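 Bacteria grown on Mueller-Hinton agar; inoculum from broth culture at 37 °C for 24 h, final suspension 10^6 cells/mL in MHB. Serial dilutions from 10 mg/mL DMSO stock, tested in triplicate per NCCLS recommendations. Absorbance read at 595 nm after incubation. Inhibition rate plotted against concentration to give IC50. Controls were antimicrobial peptide AMP and streptomycin.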
# [2] = test system: Aspergillus fumigatus; assay: Antifungal activity against Aspergillus fumigatus ATCC 10894 after 48 hrs by NCCLS method
# Outline: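 Mould grown on potato dextrose agar; inoculum from broth culture at 28 °C for 48 h, final 10^4 mycelial fragments/mL in PDB. Compounds serially diluted from 10 mg/mL DMSO stock, triplicate wells per NCCLS. Absorbance at 595 nm after incubation; IC50 from inhibition rate plotted versus concentration. Fluconazole positive control.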
# [3] = test system: Streptococcus pneumoniae; assay: Antibacterial activity against Streptococcus pneumoniae CGMCC 1.1692 after 24 hrs by NCCLS method; details: CGMCC 1.1692, 24 h; outline: as §1
# [4] = test system: Escherichia coli; assay: Antibacterial activity against Escherichia coli CGMCC 1.2340 after 24 hrs by NCCLS method; details: CGMCC 1.2340, 24 h; outline: as §1
# [5] = test system: Candida albicans; assay: Antifungal activity against Candida albicans ATCC 10231 after 48 hrs by NCCLS method; details: ATCC 10231, 48 h
# Outline: (§2)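 Yeasts grown on Sabouraud dextrose agar; inoculum from broth culture at 28 °C for 48 h, final suspension 10^5 cells/mL in SDB. Serial dilutions from 10 mg/mL DMSO stock in triplicate per NCCLS. A595 read after incubation; IC50 derived from inhibition rate versus concentration plot. Fluconazole served as positive control.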
# [6] = test system: Geotrichum candidum; assay: Antifungal activity against Geotrichum candidum AS2.498 after 48 hrs by NCCLS method; details: AS2.498, 48 h; outline: as §2
SMILES,IC50 [1],Activity [2],IC50 [3],IC50 [4],IC50 [5],IC50 [6]
CCCCC/C=C/C1=C(CO)[C@H](O)[C@H]2O[C@@]2(C/C=C(\C)C(=O)O)C1=O [AMBUIC ACID],43.9 µM,inactive,,,,
CCCCC/C=C/C1=C(COC(C)=O)[C@@H](O)[C@H]2O[C@@]2(C/C=C(\C)C(=O)O)C1=O,27.8 µM,inactive,,,,
CCC/C=C/C=C/C1=C(CO)[C@@H](O)[C@H]2O[C@@]2(C/C=C(\C)C(=O)O)C1=O,> 50 µM,inactive,> 50 µM,> 50 µM,> 50 µM,> 50 µM
CCC(=O)CC/C=C/C1=C(CO)[C@@H](O)[C@H]2O[C@@]2(C/C=C(\C)C(=O)O)C1=O,> 50 µM,inactive,> 50 µM,> 50 µM,> 50 µM,> 50 µM
CCCCCC1O[C@H]2C3=C(C(=O)[C@@]4(C/C=C(\C)C(=O)O)OC4[C@H]3O)C1C1C(CCCCC)OC=C3C(=O)C4O[C@]4(C/C=C(\C)C(=O)O)C(=O)C312 (stereo not given in full),> 50 µM,inactive,> 50 µM,> 50 µM,> 50 µM,> 50 µM
CCCCC/C=C/C1=C2COC(C)(C)O[C@H]2[C@H]2O[C@@]2(C/C=C(\C)C(=O)O)C1=O,> 50 µM,inactive,> 50 µM,> 50 µM,> 50 µM,> 50 µM
CCCCCCCC1=C(CO)[C@@H](O)[C@H]2O[C@@]2(C/C=C(\C)C(=O)O)C1=O,> 50 µM,inactive,> 50 µM,> 50 µM,> 50 µM,> 50 µM
CCCCC/C=C/C1=C(CO)C(=O)C[C@](O)(C/C=C(\C)C(=O)O)[C@H]1O,> 50 µM,inactive,> 50 µM,> 50 µM,> 50 µM,> 50 µM
